Measurements as given in PMC3434103 (The Journal of General Physiology, 2012).
“Also recorded” adds a separate entry of the source. Each block holds one compound with its values, some of them ahead of it. Ends that are not written are not given here.

Key:
[1] = target: recombinant WT mouse RyR2 (Mus musculus, UniProt E9Q401); assay: TAA block of EMD 41000-activated WT RyR2, single channel in planar bilayer; format: biochemical
WT mouse RyR2 = assay: TAA block of ryanodine-modified WT RyR2, single channel; format: biochemical; settings: 60 mV; for rate of dissociation (koff), difference TBA vs TPeA: 200 µM TBA or 100 µM TPeA, 1 µM ryanodine-modified; for level of block: ryanodine-modified WT, 100 µM TPeA (200 µM TBA)
Outline: (§1)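 Ryanodine-modified single channels were used: purified HEK293-expressed mouse RyR2 (WT or mutant) in PE bilayers, symmetrical KCl/HEPES pH 7.2, room temperature. TAA was added to […], with the holding potential at 60 mV. Data were filtered at 5 kHz and sampled at 20 kHz. Open and blocked lifetimes came from 50% threshold analysis of ≥2 min records, and blocking parameters were derived from them. Mean ± SEM, unpaired t tests.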

K^+ channels = settings: quoted range, ref Faraldo-Gómez et al., 2007; cited from earlier work
KcsA = settings: cytosolic cavity of KcsA; ref Faraldo-Gómez et al., 2007; cited from earlier work
I4861A RyR2 [2] = target: T1, I4861A RyR2 (Mus musculus, UniProt E9Q401, I4860A/I4861A); assay: TPeA block of EMD 41000-activated I4861A RyR2; format: biochemical; settings: 60 mV
I4862A RyR2 [3] = target: T2, I4862A RyR2 (Mus musculus, UniProt E9Q401, I4861A); assay: TPeA block of EMD 41000-activated I4862A RyR2; format: biochemical; settings: 60 mV
L4865A RyR2 [4] = target: T3, L4865A RyR2 (Mus musculus, UniProt E9Q401, L4864A); assay: TPeA block of EMD 41000-activated L4865A RyR2; format: biochemical; settings: 60 mV
I4861A RyR2 [5] = target: T1, I4861A RyR2; assay: TPeA block of ryanodine-modified I4861A RyR2; format: biochemical; settings: 100 µM TPeA, 60 mV
Outline: as §1

I4862A RyR2 [6] = target: T2, I4862A RyR2; assay: TPeA block of ryanodine-modified I4862A RyR2; format: biochemical; settings: 100 µM TPeA, 60 mV
Outline: as §1

L4865A RyR2 [7] = target: T3, L4865A RyR2; assay: TPeA block of ryanodine-modified L4865A RyR2; format: biochemical; settings: 100 µM TPeA, 60 mV
Outline: as §1

I4867A RyR2 [8] = target: T4, I4867A RyR2 (Mus musculus, UniProt E9Q401, I4866A); assay: TPeA block of ryanodine-modified I4867A RyR2; format: biochemical; settings: 100 µM TPeA, 60 mV
Outline: as §1

F4870A RyR2 [9] = target: T5, F4870A RyR2 (Mus musculus, UniProt E9Q401, F4869A); assay: TPeA block of ryanodine-modified F4870A RyR2; format: biochemical; settings: 100 µM TPeA, 60 mV
Outline: as §1

RyR2 = assay: ShBP block of RyR2 in symmetrical 610 mM KCl; format: biochemical; settings: for block at high K+ activity: preliminary, symmetrical 610 mM KCl plus up to 100 µM EMD 41000
[10] = target: WT recombinant ryanodine-modified RyR2 channels (Mus musculus, UniProt E9Q401); assay: biochemical
I4861A RyR2 [11] = target: T1, I4861A RyR2; assay: Ryanodine modification of I4861A RyR2; format: biochemical
Outline: (§2)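 Mouse RyR2 (WT or TM10 alanine mutants) was expressed in HEK293 cells by Ca²⁺ phosphate transfection for 48 h, solubilized in CHAPS/phosphatidylcholine and purified on a 0–40% sucrose gradient. Single channels were incorporated into PE bilayers with the cytosolic side cis, in symmetrical KCl with 20 mM HEPES pH 7.2, at 22 ± 2°C. After 1 µM ryanodine, amplitudes were read at 60 mV. Mean ± SEM, n = 4–7, unpaired t test.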

I4862A RyR2 [12] = target: T2, I4862A RyR2; assay: Ryanodine modification of I4862A RyR2; format: biochemical
Outline: as §2

L4865A RyR2 [13] = target: T3, L4865A RyR2; assay: Ryanodine modification of L4865A RyR2; format: biochemical
Outline: as §2

I4867A RyR2 [14] = target: T4, I4867A RyR2; assay: Ryanodine modification of I4867A RyR2; format: biochemical
Outline: as §2

F4870A RyR2 [15] = target: T5, F4870A RyR2; assay: Ryanodine modification of F4870A RyR2; format: biochemical
Outline: as §2

[16] = 1 µM ryanodine, 60 mV, lower than WT

T5 sequence (E9Q401 whole entry F4869A): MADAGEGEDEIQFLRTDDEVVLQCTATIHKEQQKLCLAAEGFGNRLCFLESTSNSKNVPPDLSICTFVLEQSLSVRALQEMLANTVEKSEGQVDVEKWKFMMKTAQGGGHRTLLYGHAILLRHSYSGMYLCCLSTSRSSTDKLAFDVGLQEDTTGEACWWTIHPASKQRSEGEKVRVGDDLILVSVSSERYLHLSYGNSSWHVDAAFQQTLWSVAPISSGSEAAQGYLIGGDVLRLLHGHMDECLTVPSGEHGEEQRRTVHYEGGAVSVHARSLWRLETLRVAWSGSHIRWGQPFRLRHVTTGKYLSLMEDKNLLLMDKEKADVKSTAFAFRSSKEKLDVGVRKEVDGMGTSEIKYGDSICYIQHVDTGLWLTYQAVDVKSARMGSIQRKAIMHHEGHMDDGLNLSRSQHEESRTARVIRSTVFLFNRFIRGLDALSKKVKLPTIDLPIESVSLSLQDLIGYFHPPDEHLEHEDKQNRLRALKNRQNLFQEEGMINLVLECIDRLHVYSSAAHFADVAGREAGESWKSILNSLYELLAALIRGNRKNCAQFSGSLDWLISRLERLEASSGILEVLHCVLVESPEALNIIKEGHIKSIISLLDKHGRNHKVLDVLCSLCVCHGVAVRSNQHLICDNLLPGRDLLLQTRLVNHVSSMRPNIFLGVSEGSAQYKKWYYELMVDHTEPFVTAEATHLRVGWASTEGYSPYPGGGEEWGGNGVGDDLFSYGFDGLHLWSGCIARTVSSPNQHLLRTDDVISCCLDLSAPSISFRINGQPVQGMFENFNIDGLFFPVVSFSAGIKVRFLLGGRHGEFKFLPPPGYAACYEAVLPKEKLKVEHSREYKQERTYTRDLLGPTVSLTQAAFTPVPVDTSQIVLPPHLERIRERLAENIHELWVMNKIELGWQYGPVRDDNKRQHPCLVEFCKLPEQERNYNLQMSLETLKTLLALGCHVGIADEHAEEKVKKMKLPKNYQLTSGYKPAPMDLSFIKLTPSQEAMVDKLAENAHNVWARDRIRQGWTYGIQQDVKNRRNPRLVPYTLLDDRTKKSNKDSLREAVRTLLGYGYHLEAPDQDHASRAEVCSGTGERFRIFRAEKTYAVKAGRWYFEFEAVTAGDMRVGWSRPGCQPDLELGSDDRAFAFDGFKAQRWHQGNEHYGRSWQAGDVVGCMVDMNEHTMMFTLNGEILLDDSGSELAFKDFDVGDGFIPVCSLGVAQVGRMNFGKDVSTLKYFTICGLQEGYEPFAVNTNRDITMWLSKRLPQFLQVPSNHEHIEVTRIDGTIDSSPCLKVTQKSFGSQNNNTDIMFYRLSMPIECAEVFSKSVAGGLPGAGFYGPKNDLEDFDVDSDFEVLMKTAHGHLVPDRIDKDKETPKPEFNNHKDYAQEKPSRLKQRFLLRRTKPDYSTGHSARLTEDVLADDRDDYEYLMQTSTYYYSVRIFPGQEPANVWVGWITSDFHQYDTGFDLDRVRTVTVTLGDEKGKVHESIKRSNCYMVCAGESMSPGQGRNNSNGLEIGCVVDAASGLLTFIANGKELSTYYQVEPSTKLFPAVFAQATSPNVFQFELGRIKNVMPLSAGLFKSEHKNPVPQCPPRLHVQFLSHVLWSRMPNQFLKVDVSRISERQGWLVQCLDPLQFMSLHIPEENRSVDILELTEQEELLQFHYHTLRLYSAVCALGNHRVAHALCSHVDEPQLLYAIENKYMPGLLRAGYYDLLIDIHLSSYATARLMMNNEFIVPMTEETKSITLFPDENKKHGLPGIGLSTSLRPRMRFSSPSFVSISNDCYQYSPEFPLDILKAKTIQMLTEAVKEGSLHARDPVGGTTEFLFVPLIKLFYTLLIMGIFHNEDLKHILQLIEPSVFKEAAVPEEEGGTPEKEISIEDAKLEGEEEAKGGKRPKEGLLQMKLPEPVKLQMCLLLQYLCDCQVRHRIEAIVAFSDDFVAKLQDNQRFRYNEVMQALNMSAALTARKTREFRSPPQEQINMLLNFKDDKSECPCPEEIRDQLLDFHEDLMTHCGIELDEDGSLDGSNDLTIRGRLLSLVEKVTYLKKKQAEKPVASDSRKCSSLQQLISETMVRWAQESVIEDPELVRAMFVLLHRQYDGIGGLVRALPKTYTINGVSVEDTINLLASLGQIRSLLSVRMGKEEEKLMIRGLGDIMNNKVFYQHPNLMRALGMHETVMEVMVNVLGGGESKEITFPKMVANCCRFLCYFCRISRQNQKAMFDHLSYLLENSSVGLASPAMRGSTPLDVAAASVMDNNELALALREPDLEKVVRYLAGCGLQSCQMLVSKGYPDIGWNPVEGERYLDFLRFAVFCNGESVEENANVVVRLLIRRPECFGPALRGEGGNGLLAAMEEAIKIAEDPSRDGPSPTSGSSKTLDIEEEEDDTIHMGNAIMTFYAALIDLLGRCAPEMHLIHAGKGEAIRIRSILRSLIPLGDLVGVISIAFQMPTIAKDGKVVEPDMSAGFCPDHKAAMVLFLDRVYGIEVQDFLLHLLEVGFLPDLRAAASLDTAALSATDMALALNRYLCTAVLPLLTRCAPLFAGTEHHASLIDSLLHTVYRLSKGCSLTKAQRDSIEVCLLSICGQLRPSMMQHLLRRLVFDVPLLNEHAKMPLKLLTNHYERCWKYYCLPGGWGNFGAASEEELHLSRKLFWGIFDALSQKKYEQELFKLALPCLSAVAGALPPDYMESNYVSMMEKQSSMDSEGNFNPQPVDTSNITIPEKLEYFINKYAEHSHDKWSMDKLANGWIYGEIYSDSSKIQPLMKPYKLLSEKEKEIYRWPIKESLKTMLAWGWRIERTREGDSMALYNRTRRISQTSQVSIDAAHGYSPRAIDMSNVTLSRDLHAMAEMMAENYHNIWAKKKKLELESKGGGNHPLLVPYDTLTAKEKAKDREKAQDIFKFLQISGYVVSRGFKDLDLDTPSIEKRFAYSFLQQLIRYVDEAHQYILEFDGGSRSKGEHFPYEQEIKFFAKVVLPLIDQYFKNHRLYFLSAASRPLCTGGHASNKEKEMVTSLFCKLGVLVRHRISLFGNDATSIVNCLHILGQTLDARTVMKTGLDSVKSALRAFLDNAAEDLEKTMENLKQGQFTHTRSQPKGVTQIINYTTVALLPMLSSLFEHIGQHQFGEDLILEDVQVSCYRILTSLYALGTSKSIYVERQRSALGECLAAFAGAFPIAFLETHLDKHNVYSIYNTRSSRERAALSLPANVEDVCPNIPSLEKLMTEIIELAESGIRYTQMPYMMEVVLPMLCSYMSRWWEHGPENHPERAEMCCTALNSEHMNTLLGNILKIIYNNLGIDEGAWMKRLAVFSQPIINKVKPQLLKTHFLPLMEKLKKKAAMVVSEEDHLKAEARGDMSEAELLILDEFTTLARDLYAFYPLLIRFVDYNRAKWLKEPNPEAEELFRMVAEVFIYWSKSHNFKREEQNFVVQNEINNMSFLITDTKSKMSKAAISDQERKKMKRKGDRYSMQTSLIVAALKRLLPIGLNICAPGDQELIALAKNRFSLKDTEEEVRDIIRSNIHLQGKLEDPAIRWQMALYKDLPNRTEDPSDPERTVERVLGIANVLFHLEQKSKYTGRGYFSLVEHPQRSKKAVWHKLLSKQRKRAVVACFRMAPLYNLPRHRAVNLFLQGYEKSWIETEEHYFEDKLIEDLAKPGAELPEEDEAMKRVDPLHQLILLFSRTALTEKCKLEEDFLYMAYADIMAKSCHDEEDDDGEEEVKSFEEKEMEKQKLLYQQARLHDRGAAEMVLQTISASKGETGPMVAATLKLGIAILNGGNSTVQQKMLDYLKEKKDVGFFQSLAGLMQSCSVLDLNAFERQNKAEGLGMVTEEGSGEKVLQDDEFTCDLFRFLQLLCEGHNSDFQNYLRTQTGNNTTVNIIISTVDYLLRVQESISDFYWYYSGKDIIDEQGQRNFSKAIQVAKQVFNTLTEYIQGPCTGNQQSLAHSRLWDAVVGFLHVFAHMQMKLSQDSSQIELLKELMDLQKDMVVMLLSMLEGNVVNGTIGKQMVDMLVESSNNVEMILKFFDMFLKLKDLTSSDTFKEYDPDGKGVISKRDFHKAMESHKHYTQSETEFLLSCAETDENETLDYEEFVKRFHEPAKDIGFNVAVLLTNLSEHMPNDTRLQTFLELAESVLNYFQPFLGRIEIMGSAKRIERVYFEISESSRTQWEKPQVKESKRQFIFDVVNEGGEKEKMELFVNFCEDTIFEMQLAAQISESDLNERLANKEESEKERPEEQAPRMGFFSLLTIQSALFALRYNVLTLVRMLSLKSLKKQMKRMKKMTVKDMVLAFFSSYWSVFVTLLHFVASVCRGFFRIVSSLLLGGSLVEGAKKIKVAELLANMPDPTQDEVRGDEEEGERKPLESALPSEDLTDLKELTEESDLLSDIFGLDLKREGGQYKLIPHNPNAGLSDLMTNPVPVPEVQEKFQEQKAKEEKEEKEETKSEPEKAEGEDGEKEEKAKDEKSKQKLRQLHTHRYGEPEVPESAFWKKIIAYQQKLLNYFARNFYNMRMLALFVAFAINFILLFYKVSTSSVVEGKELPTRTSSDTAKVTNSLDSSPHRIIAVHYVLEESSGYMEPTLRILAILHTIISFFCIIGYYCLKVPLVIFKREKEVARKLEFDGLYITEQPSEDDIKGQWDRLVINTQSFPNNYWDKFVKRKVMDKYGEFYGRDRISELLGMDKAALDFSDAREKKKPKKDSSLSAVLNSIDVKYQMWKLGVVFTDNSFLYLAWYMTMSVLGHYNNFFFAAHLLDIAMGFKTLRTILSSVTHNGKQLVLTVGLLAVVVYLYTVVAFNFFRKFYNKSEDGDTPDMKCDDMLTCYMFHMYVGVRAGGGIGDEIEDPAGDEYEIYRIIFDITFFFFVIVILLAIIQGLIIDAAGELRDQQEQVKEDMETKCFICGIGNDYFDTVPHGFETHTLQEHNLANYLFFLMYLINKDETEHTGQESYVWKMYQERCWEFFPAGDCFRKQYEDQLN
T4 sequence (E9Q401 whole entry I4866A): as the sequence (E9Q401 whole entry F4869A) above, with I4866A, A4869F counted along it
T3 sequence (E9Q401 whole entry L4864A): as the sequence (E9Q401 whole entry F4869A) above, with L4864A, A4869F counted along it
Chain of recombinant WT mouse RyR2 (E9Q401 whole entry): as the sequence (E9Q401 whole entry F4869A) above, with A4869F counted along it
T2 sequence (E9Q401 whole entry I4861A): as the sequence (E9Q401 whole entry F4869A) above, with I4861A, A4869F counted along it
T1 sequence (E9Q401 whole entry I4860A/I4861A): as the sequence (E9Q401 whole entry F4869A) above, with I4860A, I4861A, A4869F counted along it

Compound: CCCC[N+](CCCC)(CCCC)CCCC [TBA, tetrabutylammonium]
Kd [1]: 179 µM
koff [1]: 412 s⁻¹
rate of dissociation (koff), difference TBA vs TPeA (WT mouse RyR2): very marked difference in the rates of dissociation of TBA and TPeA is retained
level of block (WT mouse RyR2): completely occlude the RyR2 pore
koff (K^+ channels): 10 to 200 s⁻¹
pore occlusion (KcsA): fully occludes the pore of the channel

Kd [1]: 2.58 µM
fold increase in affinity between TBA and THexA ([1]; EMD 41000-activated, 610 mM K+, 60 mV, THexA relative to TBA): 69.5 -fold
fold decrease in koff between TPeA and THexA ([1]; EMD 41000-activated, 610 mM K+, 60 mV, THexA relative to TPeA): 1.7 -fold
Compound: CCCCCC[N+](CCCCCC)(CCCCCC)CCCCCC [THexA, tetrahexylammonium]

fold decrease in koff between TBA and TPeA ([1]; EMD 41000-activated, 610 mM K+, 60 mV, TPeA relative to TBA): 22 -fold
probability of block (1 − Po) vs WT (I4861A RyR2 [2]; 100 µM TPeA): reduced significantly
rate of association (kon) vs WT (I4861A RyR2 [2]; 100 µM TPeA): unaffected
affinity (Kd) vs WT (I4861A RyR2 [2]; 100 µM TPeA, in words): significant decreases in TPeA affinity
probability of block (1 − Po) vs WT (I4862A RyR2 [3]; 100 µM TPeA): reduced significantly
rate of association (kon) vs WT (I4862A RyR2 [3]; 100 µM TPeA): unaffected
affinity (Kd) vs WT (I4862A RyR2 [3]; 100 µM TPeA, in words): significant decreases in TPeA affinity
rate of association (kon) vs WT (L4865A RyR2 [4]; 100 µM TPeA): unaffected
koff vs WT (I4861A RyR2 [5]): significant increase in koff
kon vs WT (I4861A RyR2 [5]): reduced significantly
affinity (Kd) vs WT (I4861A RyR2 [5]; in words): significant reduction in TPeA affinity
koff vs WT (I4862A RyR2 [6]): significant increase in koff
kon vs WT (I4862A RyR2 [6]): unaffected
affinity (Kd) vs WT (I4862A RyR2 [6]; in words): significant reduction in TPeA affinity
koff vs WT (L4865A RyR2 [7]): significant increase in koff
kon vs WT (L4865A RyR2 [7]): unaffected
affinity (Kd) vs WT (L4865A RyR2 [7]; in words): significant reduction in TPeA affinity
koff vs WT (I4867A RyR2 [8]): significant increase in koff
kon vs WT (I4867A RyR2 [8]): reduced significantly
affinity (Kd) vs WT (I4867A RyR2 [8]; in words): significant reduction in TPeA affinity
koff vs WT (F4870A RyR2 [9]): significant increase in koff
kon vs WT (F4870A RyR2 [9]): reduced significantly
affinity (Kd) vs WT (F4870A RyR2 [9]; in words): significant reduction in TPeA affinity
Compound: CCCCC[N+](CCCCC)(CCCCC)CCCCC [TPeA, tetrapentylammonium]
rate of dissociation (koff), difference TBA vs TPeA (WT mouse RyR2): very marked difference in the rates of dissociation of TBA and TPeA is retained
level of block (WT mouse RyR2): to a level indistinguishable from the closed state; also recorded: completely occlude the RyR2 pore
rate of dissociation (koff) vs WT (I4861A RyR2 [2]; 100 µM TPeA): significantly increased rates of TPeA dissociation
residual current vs WT (I4861A RyR2 [2]; 100 µM TPeA): slightly lower than the equivalent current in the WT RyR2
amplitude of full open state in presence of TPeA vs WT (I4861A RyR2 [2]): indistinguishable from that of the WT channel
rate of dissociation (koff) vs WT (I4862A RyR2 [3]; 100 µM TPeA): significantly increased rates of TPeA dissociation, with the most dramatic effect seen in I4862A
residual current vs WT (I4862A RyR2 [3]; 100 µM TPeA): indistinguishable from that of the WT channel
amplitude of full open state in presence of TPeA vs WT (I4862A RyR2 [3]): indistinguishable from that of the WT channel
rate of dissociation (koff) vs WT (L4865A RyR2 [4]; 100 µM TPeA): significantly increased rates of TPeA dissociation
residual current vs WT (L4865A RyR2 [4]; 100 µM TPeA): indistinguishable from that of the WT channel
amplitude of full open state in presence of TPeA vs WT (L4865A RyR2 [4]): indistinguishable from that of the WT channel
level of block (I4861A RyR2 [5]): to a level indistinguishable from the closed state
magnitude / probability of block (1 − Po) vs WT (I4861A RyR2 [5]): lower than that seen in the WT RyR channel
level of block (I4862A RyR2 [6]): to a level indistinguishable from the closed state
magnitude / probability of block (1 − Po) vs WT (I4862A RyR2 [6]): lower than that seen in the WT RyR channel
level of block (L4865A RyR2 [7]): to a level indistinguishable from the closed state
magnitude / probability of block (1 − Po) vs WT (L4865A RyR2 [7]): lower than that seen in the WT RyR channel
level of block (I4867A RyR2 [8]): to a level indistinguishable from the closed state
magnitude / probability of block (1 − Po) vs WT (I4867A RyR2 [8]): lower than that seen in the WT RyR channel
level of block (F4870A RyR2 [9]): to a level indistinguishable from the closed state
magnitude / probability of block (1 − Po) vs WT (F4870A RyR2 [9]): lower than that seen in the WT RyR channel

Compound: MAAVAGLYGLGEDRQHRKKQ [ShBP]
reduction in Po (RyR2; 20 µM ShBP cytosolic, ryanodine-modified, symmetrical 610 mM KCl): no significant reduction in Po
block at high K+ activity (RyR2): ineffective

Compound: MAAVVGLYGLGEDRQHRKKQ [MHBPII]
block at high K+ activity (RyR2): ineffective

Compound: MAQVQGLYGLGEDRQHRKKQ-NH2 [LHBP]
Kd [10]: 65.9 µM

Compound: MAVVAGLYGLGEDRQHRKKQ-NH2 [MHBPI]
Kd [10]: 27.8 µM

Compound: ryanodine
amplitude of ryanodine-modified open state vs WT modified channel (I4861A RyR2 [11]; 1 µM ryanodine, 60 mV): not significantly different from that of the WT channel
Po and unitary conductance on ryanodine modification (I4861A RyR2 [11]; ryanodine): characteristic increase in Po and reduction in unitary conductance
amplitude of ryanodine-modified open state vs WT modified channel (I4862A RyR2 [12]; 1 µM ryanodine, 60 mV): not significantly different from that of the WT channel
Po and unitary conductance on ryanodine modification (I4862A RyR2 [12]; ryanodine): characteristic increase in Po and reduction in unitary conductance
reduction in conductance of ryanodine-modified state vs WT modified channel (L4865A RyR2 [13]; [16]): ~10%
Po and unitary conductance on ryanodine modification (L4865A RyR2 [13]; ryanodine): characteristic increase in Po and reduction in unitary conductance
reduction in conductance of ryanodine-modified state vs WT modified channel (I4867A RyR2 [14]; [16]): ~10%
Po and unitary conductance on ryanodine modification (I4867A RyR2 [14]; ryanodine): characteristic increase in Po and reduction in unitary conductance
reduction in conductance of ryanodine-modified state vs WT modified channel (F4870A RyR2 [15]; [16]): ~10%
Po and unitary conductance on ryanodine modification (F4870A RyR2 [15]; ryanodine): characteristic increase in Po and reduction in unitary conductance
